Measurements as given in ChEMBL document CHEMBL3272019, “Synthesis and some properties and antitumor effects of the actinomycin lactam analog, (di(1-L-alpha, beta-diaminopropionic))actinomycin D1” (1976).
In brackets after ≈: the same amount, converted by molar mass. Activity calls are given as the source filed them. No cut-off for these calls is given here. Starred links: 1 amine or outer side, 2 acyl side, 3 side chain; linkers in the order of their positions; H or OH if unused. Positions of bridges follow the written chain, without caps; N, C: chain ends. Non-standard residues stand in square brackets, D forms with d. Residues, ends and D or L forms follow the SMILES beside them. Chains are numbered I, II in the order given. Actinocin(1to9) = Cc1c2oc3c(C)ccc(C(=O)[*:2])c3nc-2c(C(=O)[*:1])c(N)c1=O; NMeV = CN[C@H](C(=O)O)C(C)C; Sar = CNCC(=O)O

Tests used:
[1] = species on record: Homo sapiens; assay: Binding affinity to poly[d(DAP-A-T)] (unknown origin) at 14.3 uM by visible and near-UV CD spectrophotometry
Method in brief: (§1)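 Visible and near-UV CD spectra of actinomycin D recorded free and with polynucleotide, in 0.01 M sodium phosphate pH 7.0 at about 23°, in 1-cm tandem cylindrical quartz cells. DNA levels were given as nucleotide phosphorus: PM2 0.54 mM, calf thymus 0.50 mM, poly[d(DAP-A-T)] 0.12 mM and poly[d(DAP-T)] 0.27 mM. Drug concentration was set from the 440 nm extinction coefficient (24450 M⁻¹ cm⁻¹).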

[2] = species on record: Homo sapiens; assay: Binding affinity to poly[d(DAP-T)] (unknown origin) at 14.3 uM by visible and near-UV CD spectrophotometry; method in brief: as §1
[3] = system: Calf thymus DNA; assay: Binding affinity to calf thymus DNA at 34.5 uM by visible and near-UV CD spectrophotometry; assay type: nucleic-acid assay; conditions: Bos taurus; method in brief: as §1
[4] = system: Pseudoalteromonas phage PM2; assay: Binding affinity to bacteriophage PM2 DNA at 31 uM by visible and near-UV CD spectrophotometry; method in brief: as §1
[5] = system: Bacillus subtilis; assay: Antibacterial activity against Bacillus subtilis Marburg assessed as growth inhibition; assay type: functional
[6] = system: Staphylococcus aureus; assay: Antibacterial activity against Penicillin-resistant Staphylococcus aureus assessed as growth inhibition; assay type: functional
[7] = system: Sarcina; assay: Antibacterial activity against Sarcina subflava assessed as growth inhibition; assay type: functional
[8] = system: L1210; assay: Antitumor activity against mouse L1210 cells allografted in BDF1 mouse assessed as mean survival time at 0.05 mg/kg/injection, ip administered daily for 9 days (reference value: 9.6 days); assay type: functional; conditions: route intraperitoneal
[9] = system: L1210; assay: Antitumor activity against mouse L1210 cells allografted in BDF1 mouse assessed as mean survival time at 0.3 mg/kg/injection, ip administered intermittently on days 1, 5 and 9 (reference value: 9.6 days); assay type: functional; conditions: route intraperitoneal
[10] = system: L1210; assay: Antitumor activity against mouse L1210 cells allografted in BDF1 mouse assessed as mean survival time at 0.4 mg/kg/injection, ip administered as single dose (reference value: 9.6 days); assay type: functional; conditions: route intraperitoneal
[11] = system: L1210; assay: Antitumor activity against mouse L1210 cells allografted in BDF1 mouse assessed as increase in life span at 0.05 mg/kg/injection, ip administered daily for 9 days; assay type: functional; conditions: 216 h, route intraperitoneal
[12] = system: L1210; assay: Antitumor activity against mouse L1210 cells allografted in BDF1 mouse assessed as increase in lifespan at 0.3 mg/kg/injection, ip administered intermittently on days 1, 5 and 9; assay type: functional; conditions: route intraperitoneal
[13] = system: L1210; assay: Antitumor activity against mouse L1210 cells allografted in BDF1 mouse assessed as increase in life span at 0.4 mg/kg/injection, ip administered as single dose; assay type: functional; conditions: route intraperitoneal
[14] = system: P388; assay: Antitumor activity against mouse P388 cells allografted in BDF1 mouse assessed as mean survival time at 0.05 mg/kg/injection, ip administered daily for 9 days (reference value: 10.5 days); assay type: functional; conditions: route intraperitoneal
Method in brief: (§2)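 P388 leukaemia: 10⁶ cells implanted ip on day 0 into groups of eight male BDF mice. Dosing was ip daily on days 1–9, on days 1, 5 and 9, or as a single day-1 dose, over four- to fivefold dose ranges. Median survival time (range of deaths) and percent increase in life-span were recorded, with survivors/total counted at day 60.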

[15] = system: P388; assay: Antitumor activity against mouse P388 cells allografted in BDF1 mouse assessed as mean survival time at 0.3 mg/kg/injection, ip administered intermittently on days 1, 5 and 9 (reference value: 10.5 days); assay type: functional; conditions: route intraperitoneal; method in brief: as §2
[16] = system: P388; assay: Antitumor activity against mouse P388 cells allografted in BDF1 mouse assessed as mean survival time at 0.4 mg/kg/injection, ip administered as single dose (reference value: 10.5 days); assay type: functional; conditions: route intraperitoneal; method in brief: as §2
[17] = system: P388; assay: Antitumor activity against mouse P388 cells allografted in BDF1 mouse assessed as increase in life span at 0.05 mg/kg/injection, ip administered daily for 9 days measured on day 60; assay type: functional; conditions: route intraperitoneal; method in brief: as §2
[18] = system: P388; assay: Antitumor activity against mouse P388 cells allografted in BDF1 mouse assessed as increase in life span at 0.3 mg/kg/injection, ip administered intermittently on days 1, 5 and 9 measured on day 60; assay type: functional; conditions: 1440 h, route intraperitoneal; method in brief: as §2
[19] = system: P388; assay: Antitumor activity against mouse P388 cells allografted in BDF1 mouse assessed as increase in life span at 0.4 mg/kg/injection, ip administered as single dose measured on day 60; assay type: functional; conditions: 1440 h, route intraperitoneal; method in brief: as §2
[20] = system: B16; assay: Antitumor activity against mouse B16 cells allografted in BDF1 mouse assessed as mean survival time at 0.025 mg/kg/injection, ip administered daily for 9 days (reference value: 28 days); assay type: functional; conditions: route intraperitoneal
Method in brief: (§3)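 B16 melanoma in mice, standard screening method. Schedules were daily on days 1–9, on days 1, 5 and 9, or a single day-1 injection, each over a four- to fivefold dose range. Survival time (range of individual deaths) was recorded, percent increase in life-span computed against untreated controls, and survivors tallied.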

[21] = system: B16; assay: Antitumor activity against mouse B16 cells allografted in BDF1 mouse assessed as mean survival time at 0.3 mg/kg/injection, ip administered intermittently on days 1, 5 and 9 (reference value: 28 days); assay type: functional; conditions: route intraperitoneal; method in brief: as §3
[22] = system: B16; assay: Antitumor activity against mouse B16 cells allografted in BDF1 mouse assessed as mean survival time at 0.4 mg/kg/injection, ip administered as single dose (reference value: 28 days); assay type: functional; conditions: route intraperitoneal; method in brief: as §3
[23] = system: B16; assay: Antitumor activity against mouse B16 cells allografted in BDF1 mouse assessed as increase in life span at 0.025 mg/kg/injection, ip administered daily for 9 days measured on day 60; assay type: functional; conditions: route intraperitoneal; method in brief: as §3
[24] = system: B16; assay: Antitumor activity against mouse B16 cells allografted in BDF1 mouse assessed as increase in life span at 0.3 mg/kg/injection, ip administered intermittently on days 1, 5 and 9 measured on day 60; assay type: functional; conditions: 1440 h, route intraperitoneal; method in brief: as §3
[25] = system: B16; assay: Antitumor activity against mouse B16 cells allografted in BDF1 mouse assessed as increase in life span at 0.4 mg/kg/injection, ip administered as single dose measured on day 60; assay type: functional; conditions: 1440 h, route intraperitoneal; method in brief: as §3

For `Cc1c2oc3c(C)ccc(C(=O)N[C@@H]4C(=O)N[C@H](C(C)C)C(=O)N5CCC[C@H]5C(=O)N(C)CC(=O)N(C)[C@@H](C(C)C)C(=O)O[C@@H]4C)c3nc-2c(C(=O)N[C@@H]2C(=O)N[C@H](C(C)C)C(=O)N3CCC[C@H]3C(=O)N(C)CC(=O)N(C)[C@@H](C(C)C)C(=O)O[C@@H]2C)c(N)c1=O` [DACTINOMYCIN] (I: T[dV]P[Sar][NMeV] / II: T[dV]P[Sar][NMeV]; ester I:1-I:C, II:1-II:C; linker I:N-II:N via Actinocin(1to9)), the Activity [1] was “Active”, the Activity [2] was “Active” and the Activity [3] was “Active”. For the same compound, the Activity [4] was “Active”, the MIC [5] was 0.09 µg/mL (≈ 0.0717 µM) and the IC50 ([5]; read-out: ID50 (the source's name)) was 0.05 µg/mL (≈ 0.0398 µM). For the same compound, the MIC [6] was 0.05 µg/mL (≈ 0.0398 µM), the MIC [7] was 0.045 µg/mL (≈ 0.0358 µM) and the MST [8] was 13.6 days. The MST [9] was 14 days, the MST [10] was 12.6 days and the ILS at 0.05 mg/kg [11] was 42%. The ILS at 0.3 mg/kg [12] was 45%, the ILS at 0.4 mg/kg [13] was 31% and the MST [14] was 28.5 days. The MST [15] was 38 days, the MST [16] was 22 days and the ILS at 0.05 mg/kg [17] was 171%. For the same compound, the ILS at 0.3 mg/kg [18] was 262%, the ILS at 0.4 mg/kg [19] was 110% and the MST [20] was 45 days. For the same compound, the MST [21] was 41.5 days, the MST [22] was 38.5 days and the ILS at 0.025 mg/kg [23] was 61%. It also gave an ILS at 0.3 mg/kg [24] of 48% and an ILS at 0.4 mg/kg [25] of 38%.
